Source: ChEMBL document CHEMBL4834416, “The Discovery of Novel ACA Derivatives as Specific TRPM2 Inhibitors that Reduce Ischemic Injury Both In Vitro and In Vivo” (J Med Chem, 2021)
The source made the active and inactive calls. The rule behind the calls is not given here.

Assays:
[1] = target: T1, Transient receptor potential cation channel subfamily M member 2 (Homo sapiens, UniProt O94759); assay: Inhibition of human TRPM2 expressed in HEK293T cells assessed as blocked of ADPR-activated current by whole cell patch clamp electrophysiology; format: cell-based
SH-SY5Y [2] = assay: Cytotoxicity against human SH-SY5Y cells assessed as toxicity at 30 uM incubated for 24 hrs by CCK-8 assay; format: cell-based
Summary of the method: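 SH-SY5Y cells were seeded at 2 × 10⁴ per well and grown 12 h at 37 °C. They were then treated with compound (1–30 μM) under normoxic, normal-glucose conditions for 24 h. CCK-8 (10%) was added for 2 h at 37 °C and OD450 read. Viability was taken relative to untreated control after blank subtraction, with three replicate wells.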

[3] = target: Transient receptor potential cation channel subfamily M member 8 (Homo sapiens, UniProt Q7Z2W7); assay: Inhibition of human TRPM8 expressed in HEK293T cells assessed as blocked of menthol-activated current at 10 uM by whole cell patch clamp electrophysiology relative to control; format: cell-based
Summary of the method: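 Whole-cell patch clamp was run at room temperature on HEK293T cells transiently cotransfected with human TRPM8 plus GFP, 24–48 h before recording. ECS was 145 NaCl, 5.6 KCl, 2 MgCl₂, 1.2 CaCl₂, 10 HEPES, pH 7.2. Current was activated with 1 mM menthol, and compound was perfused at least 60 s after it stabilized. Inhibition was calculated relative to stable agonist current minus residual current; n = 3–6.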

Phospholipase A2 [4] = target: T2, Phospholipase A2 (Homo sapiens, UniProt P04054); assay: Inhibition of PLA2 (unknown origin) using soybean phosphatidylcholine as substrate at 10 uM preincubated for 30 mins followed incubated for 60 mins after substrate addition by microplate reader relative to control
Summary of the method: (§1)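 PLA2 (4 μg/L in PBS) was preincubated 30 min at 37 °C with inhibitor in 125 mM Tris. Substrate was then added for 60 min: soybean phosphatidylcholine with Tris, CaCl₂, sodium deoxycholate and 0.5% Triton X-100. Liberated free fatty acids were quantified colorimetrically at OD550. Results are % inhibition versus enzyme without inhibitor, n = 3.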

Phospholipase A2 [5] = target: T2, Phospholipase A2; assay: Inhibition of PLA2 (unknown origin) using soybean phosphatidylcholine as substrate at 3 uM preincubated for 30 mins followed incubated for 60 mins after substrate addition by microplate reader relative to control; summary of the method: as §1
SH-SY5Y [6] = assay: Neuroprotective activity against oxygen glucose deprivation/reperfusion-induced cell death in human SH-SY5Y cells assessed as cell viability at 3 uM […] by CCK8 assay relative to control; format: functional
SH-SY5Y [7] = assay: Neuroprotective activity against oxygen glucose deprivation/reperfusion-induced cell death in human SH-SY5Y cells assessed as cell viability at 0.3 uM […] for 12 hrs by CCK8 assay relative to control; format: functional; conditions: read-out: Activity
SH-SY5Y [8] = assay: Neuroprotective activity against oxygen glucose deprivation/reperfusion-induced cell death in human SH-SY5Y cells assessed as cell viability at 1 to 30 uM […] by CCK8 assay relative to control; format: functional; conditions: dose 1-30 µM
[9] = Cmax in C57BL/6 mouse plasma at 3 mg/kg, iv by LC-MS/MS analysis; format: ADME, organism-based; parameters: route intravenous, dose 3 mg/kg
[10] = AUC (0 to infinitive) in C57BL/6 mouse plasma at 3 mg/kg, iv by LC-MS/MS analysis; format: ADME, organism-based; parameters: time infinity, route intravenous, dose 3 mg/kg
[11] = Half life in C57BL/6 mouse plasma at 100 mg/kg, IG by LC-MS/MS analysis; format: ADME, organism-based; conditions: po
[12] = Cmax in C57BL/6 mouse plasma at 100 mg/kg, IG by LC-MS/MS analysis; format: ADME, organism-based; parameters: route […], dose 100 mg/kg; conditions: po
[13] = AUC (0 to infinitive) in C57BL/6 mouse plasma at 100 mg/kg, IG by LC-MS/MS analysis; format: ADME, organism-based; parameters: route […], time infinity, dose 100 mg/kg; conditions: po
[14] = Half life in C57BL/6 mouse plasma at 0.3 mg/kg, iv by LC-MS/MS analysis; format: ADME, organism-based
[15] = Half life in C57BL/6 mouse plasma at 1 mg/kg, iv by LC-MS/MS analysis; format: ADME, organism-based
[16] = Tmax in C57BL/6 mouse plasma at 0.3 mg/kg, iv by LC-MS/MS analysis; format: ADME, organism-based
[17] = Cmax in C57BL/6 mouse plasma at 0.3 mg/kg, iv by LC-MS/MS analysis; format: ADME, organism-based; parameters: route intravenous, dose 0.3 mg/kg
[18] = Cmax in C57BL/6 mouse plasma at 1 mg/kg, iv by LC-MS/MS analysis; format: ADME, organism-based; parameters: route intravenous, dose 1 mg/kg
[19] = Cmax in C57BL/6 mouse plasma at 10 mg/kg, IG by LC-MS/MS analysis; format: ADME, organism-based; parameters: route […], dose 10 mg/kg; conditions: po
[20] = AUC (0 to t) in C57BL/6 mouse plasma at 0.3 mg/kg, iv by LC-MS/MS analysis; format: ADME, organism-based; parameters: dose 0.3 mg/kg
[21] = AUC (0 to t) in C57BL/6 mouse plasma at 1 mg/kg, iv by LC-MS/MS analysis; format: ADME, organism-based; parameters: dose 1 mg/kg
[22] = AUC (0 to t) in C57BL/6 mouse plasma at 10 mg/kg, IG by LC-MS/MS analysis; format: ADME, organism-based; parameters: dose 10 mg/kg; conditions: po
[23] = AUC (0 to infinitive) in C57BL/6 mouse plasma at 0.3 mg/kg, iv by LC-MS/MS analysis; format: ADME, organism-based; parameters: time infinity, route intravenous, dose 0.3 mg/kg
[24] = AUC (0 to infinitive) in C57BL/6 mouse plasma at 1 mg/kg, iv by LC-MS/MS analysis; format: ADME, organism-based; parameters: time infinity, route intravenous, dose 1 mg/kg
[25] = Clearance in C57BL/6 mouse plasma at 1 mg/kg, iv by LC-MS/MS analysis; format: ADME, organism-based
[26] = MRT in C57BL/6 mouse plasma at 0.3 mg/kg, iv by LC-MS/MS analysis; format: ADME, organism-based
[27] = MRT in C57BL/6 mouse plasma at 1 mg/kg, iv by LC-MS/MS analysis; format: ADME, organism-based
[28] = MRT in C57BL/6 mouse plasma at 10 mg/kg, IG by LC-MS/MS analysis; format: ADME, organism-based; conditions: po
[29] = Oral bioavailability in C57BL/6 mouse plasma at 0.3 mg/kg, IG by LC-MS/MS analysis; format: ADME, organism-based
[30] = Oral bioavailability in C57BL/6 mouse plasma at 1 mg/kg, IG by LC-MS/MS analysis; format: ADME, organism-based
Mus musculus [31] = assay: Neuroprotective activity in mouse model of transient middle cerebral artery occlusion-induced cerebral ischemia-reperfusion injury assessed as reduction in infarct volume at 1 mg/kg, iv treated for 3 hrs after onset of reperfusion by TTC staining based assay (reference value: 52 +/- 1.7%); format: functional; parameters: scale not given: the % may be the effect or the level left
Mus musculus [32] = assay: Neuroprotective activity in mouse model of transient middle cerebral artery occlusion-induced cerebral ischemia-reperfusion injury assessed as reduction in infarct volume at 0.3 mg/kg, iv treated for 3 hrs after onset of reperfusion by TTC staining based assay (reference value: 52 +/- 1.7%); format: functional; parameters: scale not given: the % may be the effect or the level left
Mus musculus [33] = assay: Neuroprotective activity in mouse model of transient middle cerebral artery occlusion-induced cerebral ischemia-reperfusion injury assessed as reduction neurological score at 1 mg/kg, iv treated for 3 hrs after onset of reperfusion by TTC staining based assay relative to control; format: functional, organism-based
[34] = target: T1, Transient receptor potential cation channel subfamily M member 2; assay: Inhibition of human TRPM2 expressed in HEK293T cells assessed as suppression of H2O2-induced calcium flux at 1 uM measured after 30 mins by Fluo-3/AM assay; format: cell-based

T1 sequence (O94759 whole entry): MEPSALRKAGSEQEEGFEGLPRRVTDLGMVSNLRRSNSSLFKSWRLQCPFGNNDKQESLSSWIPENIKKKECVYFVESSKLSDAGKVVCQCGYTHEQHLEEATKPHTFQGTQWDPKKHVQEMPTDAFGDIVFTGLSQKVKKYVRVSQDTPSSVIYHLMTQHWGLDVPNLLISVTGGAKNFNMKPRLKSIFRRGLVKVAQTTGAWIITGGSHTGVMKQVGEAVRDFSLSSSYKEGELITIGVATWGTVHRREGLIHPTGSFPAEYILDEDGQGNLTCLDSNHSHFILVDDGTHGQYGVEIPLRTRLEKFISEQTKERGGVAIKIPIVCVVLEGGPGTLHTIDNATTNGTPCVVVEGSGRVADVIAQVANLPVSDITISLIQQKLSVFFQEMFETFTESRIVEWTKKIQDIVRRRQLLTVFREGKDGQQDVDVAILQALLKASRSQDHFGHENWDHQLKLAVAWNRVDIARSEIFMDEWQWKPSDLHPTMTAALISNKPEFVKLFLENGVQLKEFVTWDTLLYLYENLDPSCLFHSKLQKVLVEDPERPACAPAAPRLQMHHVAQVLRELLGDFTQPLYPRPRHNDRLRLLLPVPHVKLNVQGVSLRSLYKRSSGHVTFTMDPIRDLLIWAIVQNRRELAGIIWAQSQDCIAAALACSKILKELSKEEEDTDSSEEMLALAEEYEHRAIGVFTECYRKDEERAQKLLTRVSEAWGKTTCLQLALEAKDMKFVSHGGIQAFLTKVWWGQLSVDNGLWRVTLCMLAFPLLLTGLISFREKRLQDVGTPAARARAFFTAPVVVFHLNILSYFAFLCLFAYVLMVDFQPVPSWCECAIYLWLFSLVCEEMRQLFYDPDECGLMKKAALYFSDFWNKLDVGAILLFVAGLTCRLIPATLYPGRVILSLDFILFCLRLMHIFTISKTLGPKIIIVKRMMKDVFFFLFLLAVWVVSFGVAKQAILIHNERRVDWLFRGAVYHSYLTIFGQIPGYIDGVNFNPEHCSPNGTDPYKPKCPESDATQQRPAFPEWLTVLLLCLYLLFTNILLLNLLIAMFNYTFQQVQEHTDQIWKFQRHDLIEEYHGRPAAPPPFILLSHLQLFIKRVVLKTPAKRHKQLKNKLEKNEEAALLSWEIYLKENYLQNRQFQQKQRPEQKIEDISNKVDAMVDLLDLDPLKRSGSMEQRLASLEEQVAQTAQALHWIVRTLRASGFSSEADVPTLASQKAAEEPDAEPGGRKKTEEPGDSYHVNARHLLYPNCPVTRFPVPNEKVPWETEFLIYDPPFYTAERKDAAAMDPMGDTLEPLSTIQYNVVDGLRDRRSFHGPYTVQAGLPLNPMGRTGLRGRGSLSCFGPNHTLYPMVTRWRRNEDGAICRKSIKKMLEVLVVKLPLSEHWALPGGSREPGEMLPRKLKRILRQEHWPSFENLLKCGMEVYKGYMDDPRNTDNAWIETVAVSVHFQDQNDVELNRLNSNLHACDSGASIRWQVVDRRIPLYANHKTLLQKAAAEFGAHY
T2 sequence (P04054 23-148 limits assumed): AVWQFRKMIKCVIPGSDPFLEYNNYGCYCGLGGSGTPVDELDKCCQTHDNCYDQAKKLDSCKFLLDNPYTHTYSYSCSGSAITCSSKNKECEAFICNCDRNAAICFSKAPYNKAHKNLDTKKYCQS
Transient receptor potential cation channel subfamily M member 8, sequence (Q7Z2W7 whole entry, looked up, the tested form may be a part): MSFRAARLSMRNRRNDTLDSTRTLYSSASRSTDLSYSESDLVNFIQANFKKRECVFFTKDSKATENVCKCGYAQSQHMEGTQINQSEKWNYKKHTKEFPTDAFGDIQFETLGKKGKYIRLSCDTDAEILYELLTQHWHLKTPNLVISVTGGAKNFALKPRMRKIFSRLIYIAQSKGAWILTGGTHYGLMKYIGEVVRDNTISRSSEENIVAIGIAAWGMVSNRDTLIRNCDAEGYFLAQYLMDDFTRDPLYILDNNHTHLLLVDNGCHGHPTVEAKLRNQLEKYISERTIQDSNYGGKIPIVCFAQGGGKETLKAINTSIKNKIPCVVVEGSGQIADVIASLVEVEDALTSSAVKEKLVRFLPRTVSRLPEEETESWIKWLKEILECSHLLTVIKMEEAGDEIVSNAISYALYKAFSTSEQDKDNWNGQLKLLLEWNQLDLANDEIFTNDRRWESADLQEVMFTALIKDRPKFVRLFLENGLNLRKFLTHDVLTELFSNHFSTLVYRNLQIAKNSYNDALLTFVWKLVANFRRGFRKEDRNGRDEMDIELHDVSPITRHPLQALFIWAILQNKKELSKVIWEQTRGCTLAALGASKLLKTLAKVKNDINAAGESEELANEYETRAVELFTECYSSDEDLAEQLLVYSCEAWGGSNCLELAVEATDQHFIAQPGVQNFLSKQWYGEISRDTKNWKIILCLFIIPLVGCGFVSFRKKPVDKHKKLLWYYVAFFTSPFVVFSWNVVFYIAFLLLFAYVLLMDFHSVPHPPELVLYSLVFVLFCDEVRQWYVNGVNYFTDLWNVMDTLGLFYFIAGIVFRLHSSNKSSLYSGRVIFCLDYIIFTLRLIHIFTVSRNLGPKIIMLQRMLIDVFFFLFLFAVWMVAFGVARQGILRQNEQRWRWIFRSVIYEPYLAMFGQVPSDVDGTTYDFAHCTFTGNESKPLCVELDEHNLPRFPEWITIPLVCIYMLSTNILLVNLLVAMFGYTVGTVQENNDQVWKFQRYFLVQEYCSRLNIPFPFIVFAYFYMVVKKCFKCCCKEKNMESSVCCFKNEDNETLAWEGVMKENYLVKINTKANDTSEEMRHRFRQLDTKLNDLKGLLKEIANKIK

With `O=C(/C=C/c1ccc(-c2cccc(C(F)(F)F)c2)cc1)Nc1ccccc1C(=O)O` the IC50 [1] was 788 nM, the Activity (SH-SY5Y [2]) was < 10% and the inhibition [3] was 22.6%. For the same compound, the inhibition (Phospholipase A2 [4]) was 14.8%, the inhibition (Phospholipase A2 [5]) was 7.8% and the Activity (SH-SY5Y [6]) was “Active”. For the same compound, the viability at 0.3 µM (SH-SY5Y [7]) was 68.7%, the Activity (SH-SY5Y [8]) was 80% and the Cmax [9] was 24300 ng/mL. It also gave an AUC(0-inf) [10] of 40.9 µg·h/mL, a half-life [11] of 3.62 h and a Cmax [12] of 168000 ng/mL. It also gave an AUC(0-inf) [13] of 1870 µg·h/mL, a half-life [14] of 0.93 h and a half-life [15] of 1.7 h. It also gave a Tmax [16] of 4.8 min, a Cmax [17] of 5070 ng/mL and a Cmax [18] of 13000 ng/mL. The Cmax [19] was 58400 ng/mL, the AUC(0-t) [20] was 5.2 µg·h/mL and the AUC(0-t) [21] was 18.5 µg·h/mL. It also gave an AUC(0-t) [22] of 157 µg·h/mL, an AUC(0-inf) [23] of 5.45 µg·h/mL and an AUC(0-inf) [24] of 18.9 µg·h/mL. It also gave a clearance [25] of 0.882 mL/min/kg, an MRT [26] of 1.19 h and an MRT [27] of 1.7 h. The MRT [28] was 2.25 h, the bioavailability [29] was 90.4% and the bioavailability [30] was 84.8%. For the same compound, the Activity (Mus musculus [31]) was 38.5%, the Activity (Mus musculus [32]) was 39.8% and the Activity (Mus musculus [33]) was “inactive”. For the same compound, the inhibition [34] was > 45%.
